Reference: ChEMBL document CHEMBL5346861, “Designing quinoline-isoniazid hybrids as potent anti-tubercular agents inhibiting mycolic acid biosynthesis” (Eur J Med Chem, 2022)
Values after ≈ are worked out from the molar mass of the structure shown. Active and inactive are the calls of the source. No cut-off for these calls is given here.

What was measured:
[1] = test system: Mycobacterium tuberculosis; assay: Antimycobacterial activity against Mycobacterium tuberculosis mc2 6230 assessed as inhibition of bacterial growth measured after 7 days by broth dilution method; type: functional; settings: mc2 6230, 168 h, time 7 day
Outline: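 Pantothenate auxotroph carrying empty pMV261. 2-fold serial dilutions, 37 °C, no agitation, 7 days. MIC99 is the lowest concentration with no turbidity change. DMSO vehicle control.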

[2] = Cytotoxicity against human THP-1 cells assessed as reduction in cell viability measured after 24 hrs by resazurin staining based analysis; type: toxicity
Outline: (§1)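 THP-1 monocytes differentiated with 20 ng/mL PMA for 48 hrs at 1×10^5 cells/well. Compounds added by serial dilution from 100 µg/mL for 24 or 72 hrs at 37 °C and 5% CO₂. Resazurin 10% for 4 hrs, fluorescence at ex 540/em 590 nm. Mean of three independent experiments in triplicate. INH and RFB reference drugs.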

[3] = test system: Mycobacterium tuberculosis; assay: Antimycobacterial activity against Mycobacterium tuberculosis mc2 6230 assessed as reduction in log10 CFU at 20 times of MIC measured after 6 days by time-killing kinetics assay; type: functional; settings: time 6 day
Outline: (§2)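 Exposed to 1x, 5x or 20x MIC at 37 °C for up to 6 days. Serial dilutions plated on 7H10/OADC/pantothenate and colonies counted after 3 weeks. Mean of four independent experiments in technical triplicate, with SD. DMSO negative control.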

[4] = test system: Mycobacteroides abscessus; assay: Antimycobacterial activity against Mycobacterium abscessus CIP104536 smooth variant assessed as inhibition of bacterial growth measured after 4 days by broth dilution method; type: functional; settings: CIP104536, 96 h, time 4 day
Outline: (§3)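 MIC99 by CLSI broth 2-fold serial dilution in CaMHB. Inoculum 5.10⁶ CFU/mL. Incubated at 30 °C and read by turbidity after 4 days. DMSO vehicle control, INH reference.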

[5] = test system: Mycobacterium tuberculosis; assay: Antimycobacterial activity against Mycobacterium tuberculosis mc2 6230 assessed as inhibition of bacterial growth at 1 ug/ml measured after 7 days by broth dilution method; type: functional, organism-based; settings: dose 1.0 µg/ml, time 7.0 day
Vero = assay: Cytotoxicity against African green monkey Vero cells assessed as reduction in cell viability measured after 24 hrs by resazurin staining based analysis; type: toxicity; settings: chlorocebus sabaeus
Outline: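 Vero cells in RPMI 1640 with 10% FCS, 2×10^4 cells/well, adhered overnight at 37 °C and 5% CO₂. Compounds added at 100 to 0.78 µg/mL for 24 hrs. 10% resazurin added for 4 hrs, fluorescence read at ex 540/em 590 nm.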

Mycobacterium marinum = assay: Antimycobacterial activity against Mycobacterium marinum M strain assessed as inhibition of bacterial growth measured after 6 days by broth dilution method; type: functional; settings: 144 h, time 6 day
Outline: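 MIC99 by 2-fold serial broth dilution in 7H9 with 10% OADC and 0.025% tyloxapol. Inoculum 5.10⁶ CFU/mL. Incubated without agitation at 30 °C, scored for no turbidity change after 6 days. DMSO vehicle control.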

[6] = test system: Mycobacteroides abscessus; assay: Antimycobacterial activity against Mycobacterium abscessus CIP104536 rough variant assessed as inhibition of bacterial growth measured after 4 days by broth dilution method; type: functional; settings: CIP104536, 96 h, time 4 day; outline: as §3
[7] = test system: Mycobacterium tuberculosis; assay: Antimycobacterial activity against Mycobacterium tuberculosis mc2 6230 assessed as reduction in log10 CFU at 5 times of MIC measured after 3 days by time-killing kinetics assay; type: functional; settings: time 3 day; outline: as §2
[8] = test system: Mycobacterium tuberculosis; assay: Antimycobacterial activity against Mycobacterium tuberculosis mc2 6230 assessed as reduction in log10 CFU at 1 time of MIC measured after 6 days by time-killing kinetics assay; type: functional, organism-based; settings: time 6.0 day; outline: as §2
[9] = Cytotoxicity against human THP-1 cells assessed as reduction in cell viability measured after 72 hrs by resazurin staining based analysis; type: toxicity; outline: as §1
[10] = Selectivity index, […] Mycobacterium abscessus CIP104536 smooth variant to CC50 for cytotoxicity against human THP-1 cells; type: toxicity, cell-based; settings: read-out: Selectivity Index
[11] = Selectivity index, […] Mycobacterium tuberculosis H37Rv to CC50 for cytotoxicity against human THP-1 cells; type: toxicity, cell-based; settings: read-out: Selectivity Index
[12] = Selectivity index, […] Mycobacterium marinum M strain to CC50 for cytotoxicity against human THP-1 cells; type: toxicity, cell-based; settings: read-out: Selectivity Index
[13] = Selectivity index, […] Mycobacterium abscessus CIP104536 rough variant to CC50 for cytotoxicity against human THP-1 cells; type: toxicity, cell-based; settings: read-out: Selectivity Index

## O=C(N/N=C/c1ccc(OCc2cn(CCCNc3ccnc4cc(Cl)ccc34)nn2)cc1)c1cccnc1
[1]
  MIC: > 200 µg/mL

## O=Cc1ccc(OCc2cn(-c3ccnc4cc(Cl)ccc34)nn2)cc1
[1]
  MIC: > 200 µg/mL

## CO[C@H]1/C=C/O[C@@]2(C)Oc3c(C)c(O)c4c(c3C2=O)C2=NC3(CCN(CC(C)C)CC3)NC2=C(NC(=O)/C(C)=C\C=C\[C@H](C)[C@H](O)[C@@H](C)[C@@H](O)[C@@H](C)[C@H](OC(C)=O)[C@@H]1C)C4=O [RIFABUTIN]
[2]
  CC50 at 24 h: 60 µg/mL (≈ 70.8 µM)

## O=C(N/N=C/c1ccc(OCc2cn(CCNc3ccnc4cc(Cl)ccc34)nn2)cc1)c1cccnc1
[1]
  MIC: > 200 µg/mL

## O=C(N/N=C/c1ccc(OCc2cn(CCCNc3ccnc4cc(Cl)ccc34)nn2)cc1)c1ccncc1
[3]
  Activity: ~3 log10CFU/ml
[4]
  MIC: > 200 µg/mL
[5]
  Activity: Active
[1]
  MIC: 0.5 µg/mL (≈ 0.924 µM)
Vero
  Activity: Non-Toxic
Mycobacterium marinum
  MIC: 50 µg/mL (≈ 92.4 µM)
[6]
  MIC: > 200 µg/mL
[7]
  Activity: 2 log10CFU/ml
[8]
  Activity: Active
[9]
  CC50 at 72 h: 67 µg/mL (≈ 124 µM)
[2]
  CC50 at 24 h: > 100 µg/mL

## O=C(N/N=C/c1ccc(OCc2cn(-c3ccnc4cc(Cl)ccc34)nn2)cc1)c1cccnc1
[1]
  MIC: > 200 µg/mL

## COc1cc(C=O)ccc1OCc1cn(CCNc2ccnc3cc(Cl)ccc23)nn1
[1]
  MIC: > 200 µg/mL

## O=Cc1ccc(OCc2cn(CCCNc3ccnc4cc(Cl)ccc34)nn2)cc1
[4]
  MIC: > 200 µg/mL
[1]
  MIC: 50 µg/mL (≈ 119 µM)
Mycobacterium marinum
  MIC: 200 µg/mL (≈ 474 µM)
[6]
  MIC: > 200 µg/mL

## COc1cc(/C=N/NC(=O)c2ccncc2)ccc1OCc1cn(CCCNc2ccnc3cc(Cl)ccc23)nn1
[10]
  selectivity ratio: > 200
[3]
  Activity: ~3 log10CFU/ml
[4]
  MIC: > 200 µg/mL
[11]
  selectivity ratio: > 200
[12]
  selectivity ratio: > 200
[5]
  Activity: Active
[1]
  MIC: 0.25 µg/mL (≈ 0.438 µM)
Vero
  Activity: Non-Toxic
Mycobacterium marinum
  MIC: 100 µg/mL (≈ 175 µM)
[6]
  MIC: > 200 µg/mL
[7]
  Activity: 2 log10CFU/ml
[8]
  Activity: Active
[9]
  CC50 at 72 h: > 100 µg/mL
[2]
  CC50 at 24 h: > 100 µg/mL
[13]
  selectivity ratio: > 200

## COc1cc(/C=N/NC(=O)c2ccncc2)ccc1OCc1cn(-c2ccnc3cc(Cl)ccc23)nn1
[10]
  selectivity ratio: > 200
[3]
  Activity: ~3 log10CFU/ml
[4]
  MIC: > 200 µg/mL
[11]
  selectivity ratio: > 200
[12]
  selectivity ratio: > 200
[5]
  Activity: Active
[1]
  MIC: 0.5 µg/mL (≈ 0.973 µM)
Mycobacterium marinum
  MIC: > 200 µg/mL
[6]
  MIC: > 200 µg/mL
[7]
  Activity: 2 log10CFU/ml
[8]
  Activity: Active
[9]
  CC50 at 72 h: > 100 µg/mL
[2]
  CC50 at 24 h: > 100 µg/mL
[13]
  selectivity ratio: > 200

## O=Cc1ccccc1-n1cc(CN2CCN(c3ccnc4cc(Cl)ccc34)CC2)nn1
[4]
  MIC: > 200 µg/mL
[1]
  MIC: 100 µg/mL (≈ 231 µM)
Mycobacterium marinum
  MIC: > 200 µg/mL
[6]
  MIC: > 200 µg/mL

## Clc1ccc2c(N3CCNCC3)ccnc2c1
[1]
  MIC: 92 µg/mL (≈ 371 µM)

## COc1cc(/C=N/NC(=O)c2cccnc2)ccc1OCc1cn(CCNc2ccnc3cc(Cl)ccc23)nn1
[1]
  MIC: > 200 µg/mL

## COc1cc(/C=N/NC(=O)c2cnccn2)ccc1OCc1cn(CCCNc2ccnc3cc(Cl)ccc23)nn1
[1]
  MIC: > 200 µg/mL

## COc1cc(/C=N/NC(=O)c2ccncc2)ccc1OCc1cn(CCNc2ccnc3cc(Cl)ccc23)nn1
[3]
  Activity: ~3 log10CFU/ml
[4]
  MIC: > 200 µg/mL
[5]
  Activity: Active
[1]
  MIC: 0.5 µg/mL (≈ 0.898 µM)
Vero
  Activity: Non-Toxic
Mycobacterium marinum
  MIC: > 200 µg/mL
[6]
  MIC: > 200 µg/mL
[7]
  Activity: 2 log10CFU/ml
[8]
  Activity: Active
[9]
  CC50 at 72 h: 73 µg/mL (≈ 131 µM)
[2]
  CC50 at 24 h: > 100 µg/mL

## O=C(N/N=C/c1ccc(OCc2cn(-c3ccnc4cc(Cl)ccc34)nn2)cc1)c1cnccn1
[1]
  MIC: > 200 µg/mL
